Experiments:
[1] = Retention time of the compound by HPLC analysis; type: physicochemical
Outline: (§1)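 rhIDO incubation mixtures analysed by HPLC or UPLC, eluting with CH3CN/10 mM ammonium acetate 10/90 or 5/95 (v/v) at 0.7 mL/min. UV detection uses 221 and 284 nm for substrates and 321 or 360 nm for products. Product peaks are collected for mass spectrometry.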

[2] = target: Tryptophan 2,3-dioxygenase (Homo sapiens) (UniProt P48775); assay: Activity of 10 uM recombinant human TDO assessed as substrate consumption at 100 uM at 37 degC at pH 7.5 after 1 hr by HPLC with fluorescence detection method
Outline: (§2)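 Recombinant human TDO (1 or 10 μM enzyme) incubated with substrate at 100 μM, 37 °C, pH 7.5, for 1 h. Perchloric acid is then added and the mixture analysed by HPLC with fluorescence detection. Read-out is percentage of substrate consumed.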

[3] = target: Tryptophan 2,3-dioxygenase (Homo sapiens) (UniProt P48775); assay: Activity of 1 uM recombinant human TDO assessed as substrate consumption at 100 uM at 37 degC at pH 7.5 after 1 hr by HPLC with fluorescence detection method; outline: as §2
[4] = target: Indoleamine 2,3-dioxygenase 1 (Homo sapiens) (UniProt P14902); assay: Activity of recombinant human IDO assessed as retention time treated with 5-HO-L-Trp by HPLC analysis; outline: as §1
[5] = target: Indoleamine 2,3-dioxygenase 1 (Homo sapiens) (UniProt P14902); assay: Activity of recombinant human IDO assessed as retention time treated with 1-FETrp by HPLC analysis; outline: as §1
[6] = target: Indoleamine 2,3-dioxygenase 1 (Homo sapiens) (UniProt P14902); assay: Activity of recombinant human IDO assessed as retention time treated with 1-Me-L-Trp by HPLC analysis; outline: as §1
[7] = target: Indoleamine 2,3-dioxygenase 1 (Homo sapiens) (UniProt P14902); assay: Activity of recombinant human IDO assessed as retention time treated with L-Trp by HPLC analysis; outline: as §1

Sequence of Tryptophan 2,3-dioxygenase (Homo sapiens) (P48775 whole entry, looked up): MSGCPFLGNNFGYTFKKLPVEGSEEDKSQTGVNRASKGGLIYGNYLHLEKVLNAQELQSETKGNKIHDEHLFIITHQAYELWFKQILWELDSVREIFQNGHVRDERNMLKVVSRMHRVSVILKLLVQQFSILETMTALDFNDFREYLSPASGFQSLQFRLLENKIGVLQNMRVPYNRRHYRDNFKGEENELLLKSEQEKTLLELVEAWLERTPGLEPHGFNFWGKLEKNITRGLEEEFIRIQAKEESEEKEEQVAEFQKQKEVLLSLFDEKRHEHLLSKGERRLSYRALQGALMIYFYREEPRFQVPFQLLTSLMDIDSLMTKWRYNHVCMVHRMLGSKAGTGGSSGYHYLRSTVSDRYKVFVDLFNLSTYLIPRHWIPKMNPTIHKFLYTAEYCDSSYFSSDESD
Sequence of Indoleamine 2,3-dioxygenase 1 (Homo sapiens) (P14902 whole entry, looked up): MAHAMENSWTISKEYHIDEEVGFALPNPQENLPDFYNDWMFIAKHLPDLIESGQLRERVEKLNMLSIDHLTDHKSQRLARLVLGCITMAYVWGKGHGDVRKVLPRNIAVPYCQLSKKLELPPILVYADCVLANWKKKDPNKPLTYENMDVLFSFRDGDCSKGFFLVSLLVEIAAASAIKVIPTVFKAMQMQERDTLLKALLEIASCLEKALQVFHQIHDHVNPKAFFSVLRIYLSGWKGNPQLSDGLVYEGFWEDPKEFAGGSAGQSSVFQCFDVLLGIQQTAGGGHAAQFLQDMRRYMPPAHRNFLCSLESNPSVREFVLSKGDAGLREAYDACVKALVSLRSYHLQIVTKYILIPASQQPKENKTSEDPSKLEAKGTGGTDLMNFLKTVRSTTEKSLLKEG

Question: For `CC(C)(C)OC(=O)N[C@@H](Cc1c[nH]c2ccccc12)C(=O)O`, which Retention_time [1] is on record?
Answer: 5.9 min

Question: With `N[C@@H](Cc1cn(Cc2cn(CCF)nn2)c2ccccc12)C(=O)O` as the compound, how does the Retention_time [1] read?
Answer: 16.4 min

Question: Which results are given for `N[C@@H](Cc1c[nH]c2ccc(O)cc12)C(=O)O` [OXITRIPTAN]?
Answer: Activity [2]: 14%; Activity [3]: 0%; Retention_time [1]: 5.1 min

Question: With `Nc1ccc(O)cc1C(=O)C[C@H](N)C(=O)O` as the compound, how does the Retention time [4] read?
Answer: 3.9 min

Question: Which Retention_time [1] does the source give for `CC(N)Cc1c[nH]c2ccccc12` (stereo not given) here?
Answer: 11.1 min

Question: For `N[C@@H](Cc1c[nH]c2ccccc12)C(=O)O` [TRYPTOPHAN], which Activity [2] is on record?
Answer: 100%

Question: What about the Activity [3] of the same compound?
Answer: 67%

Question: What about the Retention_time [1] of the same compound?
Answer: 5.4 min

Question: Which Retention_time [1] does the source give for `NCCc1c[nH]c2ccccc12` [TRYPTAMINE] here?
Answer: 9 min

Question: Which Retention time [5] does the source give for `NC(CC(=O)c1ccccc1NCCF)C(=O)O` (stereo not given) here?
Answer: 7.9 min

Question: Which Retention_time [1] does the source give for `CC(=O)N[C@@H](Cc1c[nH]c2ccccc12)C(=O)O` [ACETYLTRYPTOPHAN] here?
Answer: 7 min

Question: What does the source list for `Cn1cc(C[C@H](N)C(=O)O)c2ccccc21` [(L)-1-METHYLTRYPTOPHAN]?
Answer: Activity [2]: 3%; Activity [3]: 0%; Retention_time [1]: 9.4 min

Question: With `CC(N)(Cc1c[nH]c2ccccc12)C(=O)O` (stereo not given) as the compound, how does the Retention_time [1] read?
Answer: 7 min

Question: Which Retention time [6] does the source give for `CN(C=O)c1ccccc1C(=O)C[C@H](N)C(=O)O` here?
Answer: 4.5 min

Question: Which results are given for `NC(Cc1cn(CCF)c2ccccc12)C(=O)O` (racemic)?
Answer: Activity [2]: 2%; Activity [3]: 0%; Retention_time [1]: 9.2 min

Question: For `NC(CC(=O)c1ccccc1N(C=O)CCF)C(=O)O` (stereo not given), which Retention time [5] is on record?
Answer: 5 min

Question: With `CNc1ccccc1C(=O)C[C@H](N)C(=O)O` as the compound, how does the Retention time [6] read?
Answer: 7.4 min

Question: With `N[C@@H](CC(=O)c1ccccc1NC=O)C(=O)O` as the compound, how does the Retention time [7] read?
Answer: 4.3 min

Question: Which Retention time [7] does the source give for `Nc1ccccc1C(=O)C[C@H](N)C(=O)O` here?
Answer: 4.5 min

Source: ChEMBL document CHEMBL3576814, “N (1)-Fluoroalkyltryptophan Analogues: Synthesis and in vitro Study as Potential Substrates for Indoleamine 2,3-Dioxygenase” (ACS Med Chem Lett, 2015)
